The results in this text go back to ChEMBL document CHEMBL1914308, “N-fused imidazoles as novel anticancer agents that inhibit catalytic activity of topoisomerase IIα and induce apoptosis in G1/S phase” (J Med Chem, 2011).

The structures appear in SMILES notation. Active and inactive are the calls of the source. No cut-off for these calls is given here.

Data set [1] deals with HEK293. In words: Induction of apoptosis in human HEK293 cells assessed as apoptotic cells at 25 uM after 48 hrs by propidium iodide staining-based FACS analysis (reference value: 4.88 +/- 0.8%). The class given is functional. For orientation: A flow cytometer gives signals particle by particle.
The subject of data set [2] is HEK293. Kind of data set: Anticlonogenic activity against human HEK293 cells assessed as inhibition of colony formation of cells at 20 to 100 uM after 48 hrs by crystal violet staining. The class given is functional, cell-based. The essentials: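 Clonogenic survival in HEK 293 and Vero cells, 48 h exposure at graded concentrations; % survival plotted; mean ± SD of three independent experiments. Cells grown in DMEM with 10% FBS and 1% antibiotic at 37 °C, 5% CO2; compound diluted from 100 mM DMSO stock into DMEM, added at 60–70% confluence.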

In data set [3] the test system is HEK293. In words: Anticlonogenic activity against human HEK293 cells after 48 hrs by crystal violet staining. Format: functional. The conditions noted are these: HEK293, 48 h, read-out: LC50 (the source's name). Put shortly: (§1)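 HEK 293 and Vero cells were grown in DMEM with 10% FBS and 1% penicillin/streptomycin at 37 °C in 5% CO₂. At 60–70% confluence they were exposed for 48 h to a range of concentrations, diluted in DMEM from 100 mM DMSO stocks. Colony survival is expressed as %. Values are mean ± SD of three independent experiments; LC₅₀ is the concentration killing half the cells.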

Data set [4] deals with HEK293. Kind of data set: Induction of cell cycle arrest in human HEK293 cells assessed as accumulation at S phase at 35 uM after 48 hrs by propidium iodide staining-based FACS analysis (reference value: 16.91 +/- 1.0%). Format: functional.
A short description of data set [5]: Cytotoxicity against human MCF10A cells assessed as cell survival at 100 uM after 48 hrs by MTT assay. Format: cell-based, MCF-10A. The conditions noted are these: read-out: Survival.
In data set [6] the test system is HEK293. In words: Induction of cell cycle arrest in human HEK293 cells assessed as accumulation at G2/M phase at 25 uM after 48 hrs by propidium iodide staining-based FACS analysis (reference value: 7.5 +/- 1.0%). The class given is functional.
Data set [7] deals with HEK293. In words: Cytotoxicity against human HEK293 cells assessed as cell survival after 48 hrs by MTT assay. The class given is functional. As to conditions: HEK293, 48 h, read-out: LC50 (the source's name). Put shortly:
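HEK 293 cells were cultured in DMEM with 10% FBS and antibiotics at 37 °C in 5% CO₂. At 60–70% confluence they were treated for 48 h with various concentrations, diluted in DMEM from 100 mM DMSO stocks. Survival was read by MTT. LC₅₀ is the concentration killing 50% of cells. Data are mean ± SD of three independent experiments.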
(In general: Tetrazolium dyes change colour on reduction, which living cells bring about.)

The subject of data set [8] is HEK293. Kind of data set: Induction of apoptosis in human HEK293 cells assessed as increase in apoptotic nuclei at 25 uM after 48 hrs by DAPI staining-based fluorescence microscopic analysis. The class given is functional. The essentials:
(§2)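 HEK 293 cells exposed 48 h to 0, 15, 25 or 35 μM, nuclei stained with DAPI and apoptotic nuclei counted by fluorescence imaging; three replicates.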

The test system of data set [9] is HEK293. In words: Antimigratory activity against human HEK293 cells at 25 uM after 24 hrs by wound healing assay. The class given is functional, cell-based. The essentials: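 Wound healing in HEK 293 monolayer: scratch made with sterile micro tip, cells then cultured with or without 25 μM compound; gap closure followed over time to 24 h. Best of three independent experiments shown.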

Data set [10] concerns the target T1, DNA topoisomerase 2-alpha (Homo sapiens, UniProt P11388). In words: Inhibition of etoposide poisoning activity against human recombinant DNA topoisomerase 2alpha assessed as enhancement of in relaxation of supercoiled plasmid pBR322 DNA at 200 uM after 30 mins by agarose gel electrophoresis in presence of etoposide.
The test system of data set [11] is HEK293. Kind of data set: Induction of apoptosis in human HEK293 cells assessed as apoptotic cells at 35 uM after 48 hrs by propidium iodide staining-based FACS analysis (reference value: 4.88 +/- 0.8%). The class given is functional.
The target of data set [12] is T1, DNA topoisomerase 2-alpha. Kind of data set: Competitive inhibition of human topoisomerase-2 alpha-ATPase activity by Lineweaver-Burk assay in presence of 200 to 520 uM ATP. Put shortly:
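Compound at 0, 50, 100, 150 μM, each with ATP at 200–520 μM; 20 min at 37 °C. Released phosphate read by malachite green at OD 620 nm; Lineweaver–Burk analysis, Ki from slope replot.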

For data set [13], the target named is T1, DNA topoisomerase 2-alpha. Kind of data set: Inhibition of human topoisomerase 2 alpha-mediated decatenation of kDNA by agarose gel electrophoresis. Put shortly:
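kDNA decatenation by hTopoIIα run at 10 to 100 μM compound under the standard decatenation conditions (37 °C, 30 min, agarose gel, densitometry); IC50 taken from the concentration–inhibition plot.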

In data set [14] the test system is HEK293. Kind of data set: Induction of apoptosis in human HEK293 cells assessed as decrease in Bcl-XL protein expression at 15 to 25 uM after 48 hrs by Western blot analysis. Format: functional, cell-based. Put shortly:
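Whole-cell extracts from HEK 293 cells after 48 h at graded concentrations, Western blotted for caspase-3, Bax, Bcl-XL and PARP (cleaved 86 kDa fragment); β-actin as loading control.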
For orientation: Immunoblotting shows a protein as a band on a membrane.

For data set [15], the system named is HEK293. Kind of data set: Anticlonogenic activity against human HEK293 cells assessed as inhibition of colony formation of cells at 25 uM after 48 hrs by crystal violet staining. The class given is functional, cell-based.
Data set [16] is described as follows: Cytotoxicity activity against african green monkey Vero assessed as cell survival at 100 uM after 48 hrs by MTT assay. The class given is cell-based. As to conditions: chlorocebus sabaeus, Vero cells; read-out: Activity. The essentials: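 MTT survival of HEK 293 and Vero cells after 48 h with compound at graded concentrations. DMEM, 10% FBS, 37 °C, 5% CO2; dilutions in DMEM from 100 mM DMSO stock, added at 60–70% confluence. Mean ± SD of three independent experiments.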

Data set [17] has as its system HEK293. In words: Induction of cell cycle arrest in human HEK293 cells assessed as accumulation at G1 phase at 15 uM after 48 hrs by propidium iodide staining-based FACS analysis (reference value: 61 +/- 0.9%). The class given is functional.
Data set [18] deals with HEK293. In words: Induction of apoptosis in human HEK293 cells assessed as increase in apoptotic nuclei at 15 uM after 48 hrs by DAPI staining-based fluorescence microscopic analysis. Format: functional. Put shortly: as §2
Data set [19] can be described thus: Anticlonogenic activity against african green monkey Vero after 48 hrs by crystal violet staining. The class given is ADME, cell-based. The conditions noted are these: chlorocebus sabaeus, Vero cells; read-out: LC50. Put shortly: as §1
Data set [20] deals with T1, DNA topoisomerase 2-alpha. Kind of data set: Inhibition of topoisomerase 2 alpha-mediated DNA relaxation activity in human HEK293 cells assessed as increase in supercoiled DNA at 35 uM after 3 to 4 hrs by agarose gel electrophoresis in presence of 20 to 250 mM ATP. Format: cell-based.
For data set [21], the system named is HEK293. Kind of data set: Induction of apoptosis in human HEK293 cells assessed as increase in apoptotic nuclei at 35 uM after 48 hrs by DAPI staining-based fluorescence microscopic analysis. Format: functional. The essentials:
as §2

The target of data set [22] is T1, DNA topoisomerase 2-alpha. In words: Inhibition of human topoisomerase 2 alpha-mediated unwinding of supercoiled DNA assessed as DNA intercalation at 100 uM by agarose gel electrophoresis. Put shortly:
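250 ng negatively supercoiled E. coli plasmid incubated 20 min at 37 °C with 1 μg/mL ethidium bromide (intercalator control), 100 μM etoposide or test compound; run on 1% agarose in TAE without EtBr, then post-stained with 0.5 μg/mL EtBr; mobility retardation scored.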

Data set [23] addresses T1, DNA topoisomerase 2-alpha. In words: Inhibition of etoposide poisoning activity against human recombinant DNA topoisomerase 2alpha assessed as enhancement of in relaxation of supercoiled plasmid pBR322 DNA at 100 uM after 30 mins by agarose gel electrophoresis.
In data set [24] the test system is HEK293. In words: Induction of cell cycle arrest in human HEK293 cells assessed as accumulation at sub-G0 phase after 48 hrs by propidium iodide staining-based FACS analysis. The class given is functional.

T1 sequence (P11388 whole entry): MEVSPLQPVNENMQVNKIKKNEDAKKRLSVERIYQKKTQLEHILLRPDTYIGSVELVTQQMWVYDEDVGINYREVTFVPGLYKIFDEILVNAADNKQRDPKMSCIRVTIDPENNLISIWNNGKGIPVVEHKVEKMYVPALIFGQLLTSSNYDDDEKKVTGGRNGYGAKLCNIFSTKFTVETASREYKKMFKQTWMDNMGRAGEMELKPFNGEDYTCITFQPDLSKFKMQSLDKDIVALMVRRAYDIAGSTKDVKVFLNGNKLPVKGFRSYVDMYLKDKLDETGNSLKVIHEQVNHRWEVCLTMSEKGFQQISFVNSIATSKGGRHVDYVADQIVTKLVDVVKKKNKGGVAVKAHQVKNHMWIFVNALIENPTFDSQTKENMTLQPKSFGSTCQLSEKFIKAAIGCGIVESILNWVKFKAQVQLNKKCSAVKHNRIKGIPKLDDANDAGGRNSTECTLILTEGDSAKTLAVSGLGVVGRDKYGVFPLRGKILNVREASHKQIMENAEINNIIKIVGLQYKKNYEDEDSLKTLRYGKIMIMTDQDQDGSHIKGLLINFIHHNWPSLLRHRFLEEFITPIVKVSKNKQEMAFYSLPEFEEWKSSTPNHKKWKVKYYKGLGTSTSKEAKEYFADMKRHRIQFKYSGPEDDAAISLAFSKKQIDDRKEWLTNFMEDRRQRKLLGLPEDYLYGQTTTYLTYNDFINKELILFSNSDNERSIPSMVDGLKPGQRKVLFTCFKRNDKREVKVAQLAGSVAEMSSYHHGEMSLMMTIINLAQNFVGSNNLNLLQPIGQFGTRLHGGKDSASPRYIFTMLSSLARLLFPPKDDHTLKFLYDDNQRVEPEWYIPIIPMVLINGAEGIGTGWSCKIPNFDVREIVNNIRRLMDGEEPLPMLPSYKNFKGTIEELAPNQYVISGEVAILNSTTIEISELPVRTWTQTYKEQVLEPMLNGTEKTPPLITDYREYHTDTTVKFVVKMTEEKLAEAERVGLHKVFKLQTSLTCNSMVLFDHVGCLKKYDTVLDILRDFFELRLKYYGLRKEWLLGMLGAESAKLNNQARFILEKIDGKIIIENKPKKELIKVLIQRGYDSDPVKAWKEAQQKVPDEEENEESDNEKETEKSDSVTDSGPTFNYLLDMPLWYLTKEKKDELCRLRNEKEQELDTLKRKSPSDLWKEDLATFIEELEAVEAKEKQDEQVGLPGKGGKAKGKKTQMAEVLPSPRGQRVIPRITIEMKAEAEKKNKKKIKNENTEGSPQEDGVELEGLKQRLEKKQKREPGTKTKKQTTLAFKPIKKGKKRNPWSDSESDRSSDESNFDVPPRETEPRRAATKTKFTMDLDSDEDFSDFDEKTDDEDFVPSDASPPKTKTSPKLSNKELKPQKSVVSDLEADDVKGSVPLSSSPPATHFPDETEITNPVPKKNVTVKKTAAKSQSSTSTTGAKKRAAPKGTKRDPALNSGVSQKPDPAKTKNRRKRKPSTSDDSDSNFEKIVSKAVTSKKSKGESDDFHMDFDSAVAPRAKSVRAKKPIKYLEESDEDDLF

With `CC(C)(C)Nc1c(-c2ccc(C(=O)O)cc2)nc2ccccn12`, the Activity in the data set on HEK293 [1] amounted to 27.46%; in the data set with HEK293 [4], 10.07%; in the data set on HEK293 [6], 8.93%; with HEK293 [8] it was 40%; with HEK293 [11] it was 49.29%; with HEK293 [17], 34.64%. Besides, the Activity was 20% in the data set with HEK293 [18], 80% with HEK293 [21] and “Dose-dependent effect” in the data set with HEK293 [24]. Moreover, the inhibition result with HEK293 [2] is “Dose-dependent effect”. Further, the CC50 with HEK293 [3] stood at 30 µM; in the data set with HEK293 [7], 12 µM. The figures for the viability at 48 h, 100 µM in data set [5] and in [16] were 75% and less than 50%, respectively. In addition, the result in the data set with HEK293 [9], with HEK293 [14] and with HEK293 [15] was Active. The inhibition result in data set [10], in data set [20], in data set [22] and in [23] was “inactive” in each case. The Ki (commonly a dissociation constant, usually derived from enzyme kinetics or from competition with a known ligand) in data set [12] stood at 75 µM. Also, in data set [13], it took 52.7 µM to reach half-maximal inhibition (IC50). In addition, the CC50 at 48 h in data set [19] came out at 98 µM.
